# Measurements as given in the RNAGym collection of RNA variant scans (doi:10.1126/science.aae0568).
# Fewer inactive variants are shown than the library holds.
# B1: tRNA (parent)
# chain: GUUCCGUUGGCGUAAUGGUAACGCGUCUCCCUCCUAAGGAGAAGACUGCGGGUUCGAGUCCCGUACGGAACG
# Variants of: B1
# Test: yeast fitness relative to wild type (ratio to wild type); higher = fitter; tRNA-Arg(CCU), competitive growth, 37 C, YPD
# In short: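 Variants of the tRNA-Arg(CCU) gene, chemically synthesised with a 3% per-site mutation rate at 69 sites, were placed at the native genomic locus in Saccharomyces cerevisiae. The pooled strains were competed in YPD at 37°C for 24 hours in six parallel replicates. Gene amplicons from the start population and from each end population were read by 100-nucleotide paired-end sequencing. Darwinian fitness relative to wild type came from changes in genotype frequencies; genotypes needed ≥ 100 starting reads, and estimates < 0.5 were set to 0.5.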
row,Variant,yeast fitness
1,G6A C27G G38C,≤ 0.5
2,G6C A20G C22U,≤ 0.5
3,G6A C22G U53A,≤ 0.5
4,G6A G23A C24G G44A,≤ 0.5
5,G6A U28A G51A A57U,≤ 0.5
6,G6A U28G C60G,≤ 0.5
7,G6A C27G A36C A42C A57U U64A A70C,≤ 0.5
8,G6A G44C A69U,0.586
9,G6A C24U C61G C62U C66U A69U,≤ 0.5
10,G6A C31G C34G A43U G68C A69G,≤ 0.5
11,G6C A42C C49U,≤ 0.5
12,G6A G10C C30A U32C A69U,0.586
13,G6A U19A,0.973
14,G6A U19C,0.99
15,G6A C24U A65C,≤ 0.5
16,G6A C30U U54A,≤ 0.5
17,G6A G39C U64C,0.605
18,G6A U19A G23A,0.603
19,G6A C33G G48A U54C C66G A70C,≤ 0.5
20,G6C A15C G52C,≤ 0.5
21,G6A C33A G58A G63C,≤ 0.5

row,Variant,yeast fitness
1,G6A C34A C46U A65C,≤ 0.5
2,G6A G17C G18C A45G G58A,≤ 0.5
3,G6A G17A C27U C31G C66G,≤ 0.5
4,G6C A21G C24G C31A G44A,≤ 0.5
5,G6C A70U,0.823
6,G6A G23C C29G A43U G50A A65C,≤ 0.5
7,G6C A65C,0.872
8,G6A G38A C61A,≤ 0.5
9,G6A G18C C30G C34A A37C A65U,0.584
10,G6A G9C A21C C30U A45U C55A,0.517
11,G6A C22G G25A U47A A70C,≤ 0.5
12,G6A C46G U64A,0.667
13,G6A C24U U54G A65U,≤ 0.5
14,G6A U13A,0.848
15,G6A U13C,0.937
16,G6A G52A G63A,≤ 0.5
17,G6A U13G C27U C30A G44C C46U,≤ 0.5
18,G6A U35A G67C,≤ 0.5
19,G6A G48A,0.886
20,G6A C24U G58A,0.67
21,G6A C29U A42U A43U C55G,≤ 0.5

row,Variant,yeast fitness
1,G6A C29G A69C,≤ 0.5
2,G6C A21U C61G A69C,≤ 0.5
3,G6A G9C C27A C31A,≤ 0.5
4,G6A G23C G68A,≤ 0.5
5,G6A G9A,0.969
6,G6A G9U,0.774
7,G6A C31G A65G,0.547
8,G6A G18C A21C C33A G56A,≤ 0.5
9,G6A U8C,0.792
10,G6A C27G G38C A65C,0.595
11,G6A C34U G39C,≤ 0.5
12,G6A C22G A69C,0.591
13,G6A C31G C61U,≤ 0.5
14,G6A G12C G18C G41A A43G G48A,≤ 0.5
15,G6A U47A A57U,≤ 0.5
16,G6A C29G A65U,≤ 0.5
17,G6A G39A U53A,≤ 0.5
18,G6A G68A,0.896
19,G6A G68U,0.934
20,G6C A15U A43U A65U,≤ 0.5
21,G6C A65G C66U,0.84

row,Variant,yeast fitness
1,G6A U19G C33U C34U,≤ 0.5
2,G6A U7A C60G,≤ 0.5
3,G6A C34G A37G G67U,≤ 0.5
4,G6A C66U,1.03
5,G6A C30U G51C,≤ 0.5
6,G6A C49U G58A A69C,0.605
7,G6A G9C C11G C34U A57U,≤ 0.5
8,G6A C27U A69U,0.695
9,G6A U7G U26C G52A C55U,≤ 0.5
10,G6A G10C C30A A69U,0.786
11,G6C A21G U32C G48A,0.716
12,G6A G17A A69U,0.551
13,G6A G9A C29U C46U G67C,≤ 0.5
14,G6A U16C C27G C33A G38C A42G,≤ 0.5
15,G6A G17A U19G A69U,0.595
16,G6C A37C G67C,≤ 0.5
17,G6A G23C G41C C49U,≤ 0.5
18,G6A G12A A70U,0.656
19,G6A U26C C62G,0.515
20,G6A C62G,0.827
